Data: ChEMBL document CHEMBL1955770, “Inhibition of S/G2 phase CDK4 reduces mitotic fidelity” (J Biol Chem, 2006)

Assays:
[1] = molecular target: Tyrosine-protein kinase ABL2 (Homo sapiens) (UniProt P42684); test: Inhibition of ABL2 at 1 uM
Method in brief: (§1)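 Competition binding screen across a kinase panel with compound at 1 μM. Read-out is % competition. Kinases not hit at this concentration were scored '<50'. No Kd was determined for hits.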

[2] = molecular target: 5'-AMP-activated protein kinase catalytic subunit alpha-1 (Homo sapiens) (UniProt Q13131); test: Inhibition of AMPK-alpha1 at 1 uM; method in brief: as §1
Chain of 5'-AMP-activated protein kinase catalytic subunit alpha-1 (Homo sapiens) (Q13131 whole entry, looked up): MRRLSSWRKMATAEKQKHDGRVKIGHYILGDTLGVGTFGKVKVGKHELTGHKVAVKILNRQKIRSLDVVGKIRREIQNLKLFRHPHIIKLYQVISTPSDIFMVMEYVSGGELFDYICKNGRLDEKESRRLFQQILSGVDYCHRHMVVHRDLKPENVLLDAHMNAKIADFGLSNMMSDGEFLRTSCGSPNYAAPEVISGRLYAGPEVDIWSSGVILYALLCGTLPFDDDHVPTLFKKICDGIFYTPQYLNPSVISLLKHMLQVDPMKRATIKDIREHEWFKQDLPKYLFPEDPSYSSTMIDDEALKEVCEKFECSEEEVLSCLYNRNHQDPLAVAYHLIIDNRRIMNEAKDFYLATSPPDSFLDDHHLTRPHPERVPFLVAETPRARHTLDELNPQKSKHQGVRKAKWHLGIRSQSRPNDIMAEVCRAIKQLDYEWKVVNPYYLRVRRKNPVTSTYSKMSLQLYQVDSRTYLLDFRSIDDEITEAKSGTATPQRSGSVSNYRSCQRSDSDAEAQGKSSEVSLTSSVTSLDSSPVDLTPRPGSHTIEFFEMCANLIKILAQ

[3] = molecular target: Aurora kinase C (Homo sapiens) (UniProt Q9UQB9); test: Inhibition of AURKC at 1 uM; method in brief: as §1
[4] = molecular target: Tyrosine-protein kinase Blk (Homo sapiens) (UniProt P51451); test: Inhibition of BLK at 1 uM; method in brief: as §1
[5] = molecular target: Tyrosine-protein kinase BTK (Homo sapiens) (UniProt Q06187); test: Inhibition of BTK at 1 uM; method in brief: as §1
[6] = molecular target: Calcium/calmodulin-dependent protein kinase type 1 (Homo sapiens) (UniProt Q14012); test: Inhibition of CAMK1 at 1 uM; method in brief: as §1
[7] = molecular target: Calcium/calmodulin-dependent protein kinase type II subunit beta (Homo sapiens) (UniProt Q13554); test: Inhibition of CAMK2B at 1 uM; method in brief: as §1
[8] = molecular target: Calcium/calmodulin-dependent protein kinase kinase 1 (Homo sapiens) (UniProt Q8N5S9); test: Inhibition of CAMKK1 at 1 uM
[9] = molecular target: Cyclin-dependent kinase 5 (Homo sapiens) (UniProt Q00535); test: Inhibition of CDK5 at 1 uM
[10] = molecular target: Dual specificity protein kinase CLK4 (Homo sapiens) (UniProt Q9HAZ1); test: Inhibition of CLK4 at 1 uM
[11] = molecular target: Death-associated protein kinase 3 (Homo sapiens) (UniProt O43293); test: Inhibition of DAPK3 at 1 uM
[12] = molecular target: Myotonin-protein kinase (Homo sapiens) (UniProt Q09013); test: Inhibition of DMPK at 1 uM
[13] = molecular target: Epidermal growth factor receptor (Homo sapiens) (UniProt P00533); test: Inhibition of EGFR at 1 uM
[14] = molecular target: Ephrin type-A receptor 3 (Homo sapiens) (UniProt P29320); test: Inhibition of EPHA3 at 1 uM
[15] = molecular target: Ephrin type-B receptor 1 (Homo sapiens) (UniProt P54762); test: Inhibition of EPHB1 at 1 uM
[16] = molecular target: Receptor tyrosine-protein kinase erbB-2 (Homo sapiens) (UniProt P04626); test: Inhibition of ERBB2 at 1 uM
[17] = molecular target: Receptor tyrosine-protein kinase erbB-4 (Homo sapiens) (UniProt Q15303); test: Inhibition of ERBB4 at 1 uM
[18] = molecular target: Tyrosine-protein kinase Fer (Homo sapiens) (UniProt P16591); test: Inhibition of FER at 1 uM
Chain of Tyrosine-protein kinase Fer (Homo sapiens) (P16591 whole entry, looked up): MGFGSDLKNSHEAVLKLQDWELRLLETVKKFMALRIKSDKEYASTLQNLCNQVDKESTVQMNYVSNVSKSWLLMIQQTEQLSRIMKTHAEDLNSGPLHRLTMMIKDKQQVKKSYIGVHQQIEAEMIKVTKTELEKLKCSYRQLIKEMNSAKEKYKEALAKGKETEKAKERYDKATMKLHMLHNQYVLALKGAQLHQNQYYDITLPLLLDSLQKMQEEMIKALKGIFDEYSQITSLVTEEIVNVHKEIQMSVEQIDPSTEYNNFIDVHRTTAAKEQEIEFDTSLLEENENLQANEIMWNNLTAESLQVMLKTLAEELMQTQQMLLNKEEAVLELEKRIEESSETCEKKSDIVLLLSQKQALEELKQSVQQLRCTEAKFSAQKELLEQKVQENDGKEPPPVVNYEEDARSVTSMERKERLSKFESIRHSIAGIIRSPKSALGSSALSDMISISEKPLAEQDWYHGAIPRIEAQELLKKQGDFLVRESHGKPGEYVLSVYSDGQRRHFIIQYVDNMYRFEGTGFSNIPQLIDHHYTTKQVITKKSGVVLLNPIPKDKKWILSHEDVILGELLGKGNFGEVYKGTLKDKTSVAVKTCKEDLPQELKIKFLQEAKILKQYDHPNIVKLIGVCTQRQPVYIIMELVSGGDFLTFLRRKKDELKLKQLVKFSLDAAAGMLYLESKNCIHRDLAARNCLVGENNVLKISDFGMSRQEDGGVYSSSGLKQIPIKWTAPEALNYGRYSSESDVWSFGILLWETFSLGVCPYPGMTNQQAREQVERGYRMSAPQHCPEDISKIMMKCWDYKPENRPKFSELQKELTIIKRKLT

[19] = molecular target: Cyclin-G-associated kinase (Homo sapiens) (UniProt O14976); test: Inhibition of GAK at 1 uM
Insulin receptor = Insulin receptor (Homo sapiens, UniProt P06213); test: Inhibition of INSR at 1 uM
[20] = molecular target: Tyrosine-protein kinase JAK2 (Homo sapiens) (UniProt O60674); test: Inhibition of JAK2(Kin.Dom.2) at 1 uM
[21] = molecular target: Mitogen-activated protein kinase 8 (Homo sapiens) (UniProt P45983); test: Inhibition of JNK1 at 1 uM
[22] = molecular target: Tyrosine-protein kinase Lck (Homo sapiens, UniProt P06239); test: Inhibition of LCK at 1 uM
Chain of Tyrosine-protein kinase Lck (P06239 2-509 limits assumed): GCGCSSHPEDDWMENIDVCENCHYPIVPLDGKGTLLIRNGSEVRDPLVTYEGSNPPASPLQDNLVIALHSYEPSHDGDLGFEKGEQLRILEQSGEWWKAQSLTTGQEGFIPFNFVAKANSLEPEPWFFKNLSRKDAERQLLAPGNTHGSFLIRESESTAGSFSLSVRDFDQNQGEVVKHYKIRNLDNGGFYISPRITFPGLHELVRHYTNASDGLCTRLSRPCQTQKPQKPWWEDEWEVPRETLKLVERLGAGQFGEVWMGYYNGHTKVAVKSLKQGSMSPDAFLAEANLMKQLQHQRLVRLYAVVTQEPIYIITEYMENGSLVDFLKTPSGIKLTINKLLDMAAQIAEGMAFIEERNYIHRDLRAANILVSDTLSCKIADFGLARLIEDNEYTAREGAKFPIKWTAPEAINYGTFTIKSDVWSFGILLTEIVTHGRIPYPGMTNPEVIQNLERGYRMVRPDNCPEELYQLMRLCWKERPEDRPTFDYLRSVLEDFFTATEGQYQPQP

[23] = molecular target: LIM domain kinase 1 (Homo sapiens) (UniProt P53667); test: Inhibition of LIMK1 at 1 uM
[24] = molecular target: Leukocyte tyrosine kinase receptor (Homo sapiens) (UniProt P29376); test: Inhibition of LTK at 1 uM
[25] = molecular target: Mitogen-activated protein kinase kinase kinase 4 (Homo sapiens) (UniProt Q9Y6R4); test: Inhibition of MAP3K4 at 1 uM
[26] = molecular target: Mitogen-activated protein kinase kinase kinase kinase 5 (Homo sapiens) (UniProt Q9Y4K4); test: Inhibition of MAP4K5 at 1 uM
Chain of Mitogen-activated protein kinase kinase kinase kinase 5 (Homo sapiens) (Q9Y4K4 whole entry, looked up): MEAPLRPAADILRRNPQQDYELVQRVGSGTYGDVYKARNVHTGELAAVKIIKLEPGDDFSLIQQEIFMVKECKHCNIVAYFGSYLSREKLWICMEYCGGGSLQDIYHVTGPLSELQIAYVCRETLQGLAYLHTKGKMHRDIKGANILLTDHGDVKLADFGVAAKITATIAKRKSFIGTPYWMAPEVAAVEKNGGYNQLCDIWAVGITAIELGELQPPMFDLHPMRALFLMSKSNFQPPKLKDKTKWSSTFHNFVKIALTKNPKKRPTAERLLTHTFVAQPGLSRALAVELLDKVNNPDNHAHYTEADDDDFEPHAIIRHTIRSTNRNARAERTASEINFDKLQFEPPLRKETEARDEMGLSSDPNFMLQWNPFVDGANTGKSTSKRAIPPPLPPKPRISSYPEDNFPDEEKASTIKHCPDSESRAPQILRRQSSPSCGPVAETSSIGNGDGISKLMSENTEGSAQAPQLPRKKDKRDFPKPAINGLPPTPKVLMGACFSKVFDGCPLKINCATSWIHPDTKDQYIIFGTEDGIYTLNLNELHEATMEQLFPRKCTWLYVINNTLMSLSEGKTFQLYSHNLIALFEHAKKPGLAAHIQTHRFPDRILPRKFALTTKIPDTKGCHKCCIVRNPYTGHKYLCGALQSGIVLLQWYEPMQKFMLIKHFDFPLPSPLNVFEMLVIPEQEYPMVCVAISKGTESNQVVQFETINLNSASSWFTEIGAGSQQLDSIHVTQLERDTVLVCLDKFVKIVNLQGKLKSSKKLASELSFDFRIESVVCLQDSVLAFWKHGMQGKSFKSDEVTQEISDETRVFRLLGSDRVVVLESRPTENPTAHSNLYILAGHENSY

[27] = molecular target: Serine/threonine-protein kinase MARK2 (Homo sapiens) (UniProt Q7KZI7); test: Inhibition of MARK2 at 1 uM
[28] = molecular target: MAP kinase-interacting serine/threonine-protein kinase 2 (Homo sapiens) (UniProt Q9HBH9); test: Inhibition of MKNK2 at 1 uM
[29] = molecular target: Myosin light chain kinase 2, skeletal/cardiac muscle (Homo sapiens) (UniProt Q9H1R3); test: Inhibition of MYLK2 at 1 uM
[30] = molecular target: Serine/threonine-protein kinase PAK 3 (Homo sapiens) (UniProt O75914); test: Inhibition of PAK3 at 1 uM
[31] = molecular target: Serine/threonine-protein kinase PAK 6 (Homo sapiens) (UniProt Q9NQU5); test: Inhibition of PAK6 at 1 uM
[32] = molecular target: Phosphorylase b kinase gamma catalytic chain, liver/testis isoform (Homo sapiens) (UniProt P15735); test: Inhibition of PHKG2 at 1 uM
[33] = molecular target: Serine/threonine-protein kinase PLK4 (Homo sapiens) (UniProt O00444); test: Inhibition of PLK4 at 1 uM
Chain of Serine/threonine-protein kinase PLK4 (Homo sapiens) (O00444 whole entry): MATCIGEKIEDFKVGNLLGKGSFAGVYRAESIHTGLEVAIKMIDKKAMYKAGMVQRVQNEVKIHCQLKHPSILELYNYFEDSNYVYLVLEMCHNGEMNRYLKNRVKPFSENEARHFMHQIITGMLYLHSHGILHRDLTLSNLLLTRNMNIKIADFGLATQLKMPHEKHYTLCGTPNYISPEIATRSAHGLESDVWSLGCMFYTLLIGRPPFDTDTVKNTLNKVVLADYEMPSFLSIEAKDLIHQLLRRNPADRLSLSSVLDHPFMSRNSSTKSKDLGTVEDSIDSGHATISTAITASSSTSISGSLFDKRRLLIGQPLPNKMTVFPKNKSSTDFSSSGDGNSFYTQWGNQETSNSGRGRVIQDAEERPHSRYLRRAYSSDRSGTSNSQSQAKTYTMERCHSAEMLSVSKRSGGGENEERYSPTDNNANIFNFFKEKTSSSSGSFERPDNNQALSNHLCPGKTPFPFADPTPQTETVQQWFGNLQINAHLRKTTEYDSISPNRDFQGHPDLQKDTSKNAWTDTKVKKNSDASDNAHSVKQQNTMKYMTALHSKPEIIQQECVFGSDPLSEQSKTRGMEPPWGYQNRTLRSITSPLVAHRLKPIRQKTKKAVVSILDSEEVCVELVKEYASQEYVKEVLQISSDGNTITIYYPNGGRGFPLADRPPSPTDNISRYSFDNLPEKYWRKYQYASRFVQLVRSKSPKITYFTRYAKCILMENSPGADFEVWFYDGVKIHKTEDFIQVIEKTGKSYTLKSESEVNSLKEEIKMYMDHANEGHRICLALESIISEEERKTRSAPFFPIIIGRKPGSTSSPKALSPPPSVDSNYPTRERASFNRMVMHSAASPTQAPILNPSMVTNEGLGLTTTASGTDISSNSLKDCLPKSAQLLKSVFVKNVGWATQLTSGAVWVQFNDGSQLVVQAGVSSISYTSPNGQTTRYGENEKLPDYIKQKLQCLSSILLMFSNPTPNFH

[34] = molecular target: Protein-tyrosine kinase 6 (Homo sapiens) (UniProt Q13882); test: Inhibition of PTK6 at 1 uM
[35] = molecular target: RAF proto-oncogene serine/threonine-protein kinase (Homo sapiens) (UniProt P04049); test: Inhibition of RAF1 at 1 uM
[36] = molecular target: Proto-oncogene tyrosine-protein kinase ROS (Homo sapiens) (UniProt P08922); test: Inhibition of ROS1 at 1 uM
[37] = molecular target: Serine/threonine-protein kinase STK11 (Homo sapiens) (UniProt Q15831); test: Inhibition of STK11 at 1 uM
[38] = molecular target: Serine/threonine-protein kinase 4 (Homo sapiens) (UniProt Q13043); test: Inhibition of STK4 at 1 uM
[39] = molecular target: Angiopoietin-1 receptor (Homo sapiens) (UniProt Q02763); test: Inhibition of TIE2 at 1 uM
[40] = molecular target: TRAF2 and NCK-interacting protein kinase (Homo sapiens) (UniProt Q9UKE5); test: Inhibition of TNIK at 1 uM
Chain of TRAF2 and NCK-interacting protein kinase (Homo sapiens) (Q9UKE5 whole entry, looked up): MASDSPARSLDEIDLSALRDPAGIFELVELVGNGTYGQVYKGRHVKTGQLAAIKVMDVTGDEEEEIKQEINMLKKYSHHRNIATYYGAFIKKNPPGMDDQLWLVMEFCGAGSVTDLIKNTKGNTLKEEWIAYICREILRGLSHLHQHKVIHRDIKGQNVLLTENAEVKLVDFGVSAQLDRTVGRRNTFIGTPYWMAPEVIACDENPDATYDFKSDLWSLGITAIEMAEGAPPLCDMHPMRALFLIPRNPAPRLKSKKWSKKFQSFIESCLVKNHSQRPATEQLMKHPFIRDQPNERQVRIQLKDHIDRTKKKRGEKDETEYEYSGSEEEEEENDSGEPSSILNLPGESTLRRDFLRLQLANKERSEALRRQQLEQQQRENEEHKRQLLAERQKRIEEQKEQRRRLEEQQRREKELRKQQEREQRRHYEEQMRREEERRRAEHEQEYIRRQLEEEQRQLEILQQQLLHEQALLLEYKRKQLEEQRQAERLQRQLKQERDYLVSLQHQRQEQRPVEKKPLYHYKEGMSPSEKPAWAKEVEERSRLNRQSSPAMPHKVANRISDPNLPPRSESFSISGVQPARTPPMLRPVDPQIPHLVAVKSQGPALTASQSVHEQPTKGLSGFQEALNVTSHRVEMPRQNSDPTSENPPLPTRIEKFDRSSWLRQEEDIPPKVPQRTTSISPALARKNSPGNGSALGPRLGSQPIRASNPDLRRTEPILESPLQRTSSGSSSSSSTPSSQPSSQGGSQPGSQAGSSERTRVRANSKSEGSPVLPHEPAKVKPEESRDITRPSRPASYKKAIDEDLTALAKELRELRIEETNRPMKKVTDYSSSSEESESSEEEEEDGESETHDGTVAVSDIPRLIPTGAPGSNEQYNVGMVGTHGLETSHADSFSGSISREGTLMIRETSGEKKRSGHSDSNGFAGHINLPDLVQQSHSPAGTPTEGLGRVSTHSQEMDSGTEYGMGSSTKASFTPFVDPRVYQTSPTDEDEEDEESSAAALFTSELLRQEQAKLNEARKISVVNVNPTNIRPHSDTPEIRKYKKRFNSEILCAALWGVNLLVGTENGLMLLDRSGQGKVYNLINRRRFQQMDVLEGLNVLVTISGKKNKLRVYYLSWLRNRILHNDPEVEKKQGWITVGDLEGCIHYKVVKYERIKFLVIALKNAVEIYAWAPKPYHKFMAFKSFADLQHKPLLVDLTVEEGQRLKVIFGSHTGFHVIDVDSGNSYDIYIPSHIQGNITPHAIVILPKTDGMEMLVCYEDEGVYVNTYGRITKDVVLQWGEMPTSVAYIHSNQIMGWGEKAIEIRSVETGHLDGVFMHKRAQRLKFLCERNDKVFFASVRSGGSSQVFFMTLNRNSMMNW

[41] = molecular target: High affinity nerve growth factor receptor (Homo sapiens) (UniProt P04629); test: Inhibition of TRKA at 1 uM
[42] = molecular target: Tyrosine-protein kinase TXK (Homo sapiens) (UniProt P42681); test: Inhibition of TXK at 1 uM
[43] = molecular target: Tyrosine-protein kinase Yes (Homo sapiens) (UniProt P07947); test: Inhibition of YES at 1 uM
HCT-116 = test: Cell cycle arrest in Rb-competent human HCT116 cells assessed as reduction in S phase after 24 hrs using BrdUrd staining by FACS analysis; assay type: functional, cell-based; details: HCT-116, 24 h
Method in brief: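 Asynchronous HCT-116 cells treated 24 h with increasing inhibitor doses, then given a 30-min BrdUrd pulse before harvest. Percentage of BrdUrd-positive cells measured by FACS; IC50 taken as the dose reducing S phase to 50% of control.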

With `CN1CCN(c2ccc(Nc3nc(N)c(C(=O)c4ccc5c(c4)OCCO5)s3)cc2)CC1` the inhibition [1] was less than 50%, the inhibition [2] was less than 50% and the inhibition [3] was less than 50%. For the same compound, the inhibition [4] was less than 50%, the inhibition [5] was less than 50% and the inhibition [6] was less than 50%. For the same compound, the inhibition [7] was less than 50%, the inhibition [8] was less than 50% and the inhibition [9] was less than 50%. It also gave an inhibition [10] of 97%, an inhibition [11] of less than 50% and an inhibition [12] of less than 50%. It also gave an inhibition [13] of less than 50%, an inhibition [14] of less than 50% and an inhibition [15] of less than 50%. It also gave an inhibition [16] of less than 50%, an inhibition [17] of less than 50% and an inhibition [18] of less than 50%. The inhibition [19] was 100%, the inhibition (Insulin receptor) was less than 50% and the inhibition [20] was less than 50%. It also gave an inhibition [21] of less than 50%, an inhibition [22] of less than 50% and an inhibition [23] of less than 50%. It also gave an inhibition [24] of less than 50%, an inhibition [25] of less than 50% and an inhibition [26] of less than 50%. The inhibition [27] was less than 50%, the inhibition [28] was less than 50% and the inhibition [29] was less than 50%. The inhibition [30] was less than 50%, the inhibition [31] was less than 50% and the inhibition [32] was less than 50%. The inhibition [33] was less than 50%, the inhibition [34] was less than 50% and the inhibition [35] was less than 50%. For the same compound, the inhibition [36] was less than 50%, the inhibition [37] was less than 50% and the inhibition [38] was less than 50%. For the same compound, the inhibition [39] was less than 50%, the inhibition [40] was less than 50% and the inhibition [41] was less than 50%. The inhibition [42] was less than 50%, the inhibition [43] was less than 50% and the IC50 (HCT-116) was 3.9 µM. It also gave an IC90 (HCT-116) of 6.1 µM.
